Compound activity as filed in PubChem BioAssay.
Sampled rows, rich in hits. Any-hit rate of the full collection: about 2.6%.
esBAF inh = Bmi1 luciferase reporter increase in mESCs, primary screen, esBAF inhibitor project, mouse ES cells, Bmi1 luciferase knock-in, single point; 24 h; 100% = twice the neutral-well signal; AID 602393, 2012; reporter increase, % at 12.5 µM; 350,000 tested, 2% active; in the data active = activation above about 40%; inconclusive = no clear call, values can overlap the other calls;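 note: a rise in the Bmi1 reporter signal indicates esBAF inhibition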
MITF act = activators of MITF-driven TRPM1 promoter reporter, primary screen, cell-based, SK-MEL-5, luciferase, single point. activation, % at 12.5 µM. 300,000 tested, 0.75% active. SK-MEL-5 TRPM1-promoter luciferase, 24 h; % of positive control, neutral wells = 0;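 active = mean activation of at least 80% with every replicate also reaching 80%; inconclusive = mean reaches 80% but some replicate falls short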
Wnt bcat act = Wnt/beta-catenin pathway activators, primary screen, cell-based, plate reader, single point; Wnt/beta-catenin reporter cell assay, activator; activation, % at 9.35 µM; 300,000 tested, 1.2% active; AID 743398, 2014; in the data active = activation above about 30%, passing the limit was not always enough; inconclusive = no clear call, values can overlap the other calls
XiGFP reactiv = activators of inactive X chromosome reactivation, primary screen, imaging, XiGFP fibroblasts, GFP high-content imaging, set 2; activation, % at 7.58 µM; AID 743238, 2013; 360,000 tested, 0.055% active; XiGFP mouse fibroblasts, % GFP-positive cells imaging, 3 d; cells co-treated with 5-aza-dC sensitizer; scaled so ellipticine positive control = 100%;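 active = mean normalized replicate activation at least 10% and every replicate at or above 10%; inconclusive = only one of the two criteria met; inactive = mean below 10% and not all replicates reach 10%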
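System: XiGFP fibroblasts, SV40-immortalized. Medium: DMEM plus 5-aza-dC sensitizer. Doses: single point. Timing: 3 d treatment, 15 min room-temperature fixation. Control set: ellipticine 6 µM.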
Vif inh = HIV Vif self-association inhibitors, primary screen, imaging, HEK293T, single point; HEK293T cells, Vif self-association by quenched fluorescence, 24 h; 340,000 tested, 0.35% active; AID 602346, 2012; inhibition, % at 7.49 µM; in the data active = inhibition above about 50%, passing the limit was not always enough; inconclusive = no clear call, values can overlap the other calls; inactive = below about 31%
Each line names hits and unclear results; the compound was inactive in the other large screens.

O=C(NCCc1ccc(Cl)cc1)c1cc2ccccn2n1	none (no result: esBAF inh)
Cc1ccc(-c2csc(NC(=O)COC(=O)c3cccc(S(=O)(=O)N4CCOCC4)c3)n2)cc1	Wnt bcat act 45.1 (no result: esBAF inh, MITF act, XiGFP reactiv, Vif inh)
C[C@H](CO)N1C[C@H](C)[C@@H](CN(C)Cc2ccncc2)OCCCC[C@H](C)Oc2ccc(NC(=O)C3CCCCC3)cc2C1=O	none (no result: MITF act, Wnt bcat act, Vif inh)
C[C@@H]1CN([C@H](C)CO)C(=O)Cc2cc(NS(=O)(=O)c3cn(C)cn3)ccc2O[C@H]1CN(C)C(=O)Nc1ccc(C(F)(F)F)cc1	none (no result: MITF act, Wnt bcat act, Vif inh)
Cc1cc(C(=O)CN2C(=O)NC3(CCCCCC3)C2=O)c(C)n1C	esBAF inh 44
COc1ccc2nc(NC(=O)c3cc(C)oc3C)sc2c1	MITF act 96.1 (no result: Wnt bcat act, XiGFP reactiv)
COc1cccc(NC(=O)Nc2nc(-c3ccc(OC)c(OC)c3)cs2)c1	esBAF inh 43
Cn1cnc(S(=O)(=O)N2CCCC(c3cc(C(=O)Nc4ccc(F)c(Cl)c4)no3)C2)c1 (centres undefined)	esBAF inh 53.3 (no result: MITF act)
FC(F)(F)c1ccccc1Cc1c(-c2ccccc2)nc2ccc(Cl)cn12	none (no result: MITF act, Vif inh)
COc1ccc(CN2[C@@H](CO)[C@@H]3c4ccccc4N(C(=O)c4ccccc4)C[C@@H]32)cc1	none (no result: MITF act, Wnt bcat act, Vif inh)
CO[C@H]1CN(C)C(=O)c2cc(NC(=O)Nc3cccc(F)c3)ccc2OC[C@@H](C)N(C(=O)Nc2c(C)noc2C)C[C@@H]1C	none (no result: MITF act, Wnt bcat act, Vif inh)
Cn1nc(NC(=O)C2CCC2C(=O)O)c2c(F)cccc21 (centres undefined)	none
O=C(Cc1ccccc1)N1CC(=O)N2[C@@H](CO)[C@H](c3ccc(Br)cc3)[C@@H]2C1	none (no result: esBAF inh, MITF act, Wnt bcat act, Vif inh)
CCOC(=O)c1c(C)oc2c1c(C(c1cccnc1)N1CCCCC1)c(O)c1ccccc12 (centres undefined)	none (no result: esBAF inh, Wnt bcat act, XiGFP reactiv, Vif inh)
COc1ccccc1C1=NN(C(=S)Nc2ccccc2)C(c2ccco2)C1 (centres undefined)	esBAF inh 56 (no result: Wnt bcat act, XiGFP reactiv)
O=C(Nc1ccccc1)Nc1cccc(Cl)c1Cl	esBAF inh 60 (no result: Wnt bcat act)
Cc1ccc(CSc2nnc(-c3cccc4ccccc34)o2)cc1	none
O=C(Nc1ccc(F)cc1)c1cccc(C(=O)Nc2ccc(F)cc2)c1	none
COc1ccc2c3c([nH]c2c1)[C@H](CO)N(Cc1ccc(F)cc1)CC31CN(C(=O)NC(C)C)C1	none (no result: esBAF inh, MITF act, Wnt bcat act, Vif inh)
O=C(N/N=C\C=C\c1ccco1)c1cc(-c2ccc3ccccc3c2)n[nH]1	Wnt bcat act 57 (no result: esBAF inh)
COc1cc(OC)cc(C(=O)NC(C(=O)Nc2ccc3c(c2)OCCO3)C(C)C)c1 (centres undefined)	none
COc1ccc(C(=O)Nc2sc3c(c2C#N)CCN(C(C)=O)C3)cc1	none
N#CCc1nc(CSc2nc3ccccc3o2)cs1	esBAF inh 102 (no result: XiGFP reactiv)
O=C(NNc1nc2c(F)cccc2s1)C1=COCCO1	none
COc1ccc(S(=O)(=O)Nc2ccc3c(c2)C(=O)N([C@H](C)CO)C[C@H](C)[C@@H](CN(C)C(=O)Nc2cccc4ccccc24)O3)cc1	none (no result: MITF act, Wnt bcat act, Vif inh)
Fc1ccccc1CSc1nnc(-c2cccnc2)o1	Wnt bcat act 40 (no result: esBAF inh)
O=C(Nc1ccncc1)Nc1cccc(Cl)c1	none (no result: Vif inh)
COC(=O)c1ccc(N2CCN(CC(=O)c3ccc(-c4ccccc4)cc3)CC2)c([N+](=O)[O-])c1	esBAF inh 48 (no result: Wnt bcat act, XiGFP reactiv)
CNc1ccc(/C=C2\COc3ccccc3C2=O)cc1[N+](=O)[O-]	esBAF inh 49.3 (no result: Wnt bcat act, XiGFP reactiv)
COc1ccc(OCCCC(=O)Nc2cccnc2)cc1	none (no result: esBAF inh, Wnt bcat act, XiGFP reactiv)
c1ccc(-c2nc(-c3ccco3)cs2)nc1	MITF act 91 (no result: XiGFP reactiv)
C[C@@H]1CN([C@H](C)CO)C(=O)Cc2cc(NC(=O)C3CCCCC3)ccc2O[C@@H]1CN(C)C(=O)Nc1ccc(C(F)(F)F)cc1	none (no result: MITF act, Wnt bcat act, Vif inh)
CC(O)CNc1ncnc2cc(-c3ccc(F)cc3)sc12 (centres undefined)	esBAF inh 54, MITF act inconclusive
C[C@@H]1CN([C@@H](C)CO)C(=O)Cc2cc(NC(=O)Nc3ccccc3)ccc2O[C@H]1CN(C)Cc1ccc2c(c1)OCO2	none (no result: MITF act, Wnt bcat act, Vif inh)
COCC(=O)Nc1ccc2c(c1)OC[C@@H](C)N(Cc1cccnc1)C[C@H](C)[C@@H](OC)CN(C)C2=O	none (no result: MITF act, Wnt bcat act, Vif inh)
COc1ccccc1Cc1c(-c2ccccc2)nc2ccc(Br)cn12	esBAF inh 52 (no result: MITF act, Vif inh)
Cc1ccc(S(=O)(=O)N(C)CC(=O)Nc2ccc(C)cn2)cc1	none
CCOC(=O)Cc1ccc2sc(-c3ccccc3)nc2c1	esBAF inh 69 (no result: Wnt bcat act)
CCCC#Cc1ccc2c(c1)O[C@H](CN(C)C(=O)CN(C)C)[C@@H](C)CN([C@H](C)CO)S2(=O)=O	none (no result: MITF act, Wnt bcat act, Vif inh)
Oc1ccc(/C=N/N2CCCCC2)cc1O	none (no result: Vif inh)
COc1ccc(/C=C\c2onc(C)c2S(=O)(=O)N2CCC(C(=O)NCc3ccco3)CC2)cc1	XiGFP reactiv 11
COc1cccc2cc(-c3cn4ccc(C)cc4n3)c(=O)oc12	esBAF inh 105 (no result: Wnt bcat act, XiGFP reactiv)
C[C@H](CO)N1C[C@H](C)[C@H](CN(C)S(=O)(=O)c2cn(C)cn2)Oc2ncc(-c3ccc(F)cc3)cc2C1=O	none (no result: esBAF inh, MITF act, Wnt bcat act, Vif inh)
CN(C)C(CNC(=O)c1ccc2nccnc2c1)c1ccco1 (centres undefined)	esBAF inh inconclusive
Cc1cc(C(=O)Nc2nc3ccc(S(C)(=O)=O)cc3s2)c(C)o1	esBAF inh 53.1 (no result: XiGFP reactiv)
O=C(Nc1nc(-c2cccc(Br)c2)cs1)Oc1ccccc1	esBAF inh 45 (no result: XiGFP reactiv)
CC(C)NC(=O)Nc1ccc2c(c1)CC(=O)N(C)C[C@@H](C)[C@@H](CN(C)S(C)(=O)=O)O2	none (no result: esBAF inh, MITF act, Wnt bcat act, Vif inh)
COc1cc(Cl)c(C)cc1NC(=O)COc1ccc(C)nc1[N+](=O)[O-]	esBAF inh 81, MITF act 99
O=C(Nc1ccc(N2CCCC2)c(Cl)c1)c1ccc(Br)o1	esBAF inh 76 (no result: Wnt bcat act, XiGFP reactiv)
COc1cccc(C#CC2=CC(=O)CC(C)(C)C2)c1	esBAF inh 134 (no result: MITF act)
Cc1ccccc1NC(=O)c1cc2ccccc2o1	esBAF inh 47
COc1ccc(NC(=S)Nc2ncccc2C)c(OC)c1	esBAF inh 48 (no result: XiGFP reactiv)
O=C(Nc1ccc(Cl)cc1)Nc1cccc2nsnc12	esBAF inh 91, Wnt bcat act inconclusive
COc1ccc(Nc2nc(OC)nc(OC)n2)cc1	none
NS(=O)(=O)c1cccc(NC(=O)COC(=O)Cc2ccc(S(=O)(=O)N3CCOCC3)s2)c1	XiGFP reactiv 140
C[C@@H]1CCCCO[C@H](CN(C)C(=O)C2CCCCC2)[C@@H](C)CN([C@@H](C)CO)C(=O)c2cc(NC(=O)c3ccncc3)ccc2O1	none (no result: MITF act, Wnt bcat act, Vif inh)
O=C(Nc1ccc(Nc2ccccc2)cc1)c1ccc(Cl)cc1Cl	none (no result: esBAF inh, MITF act)
CC(=NC1CCCCC1)C1=C(O)c2ccccc2C1=O	MITF act 89.5, Wnt bcat act inconclusive (no result: XiGFP reactiv)
O=C(NC1CCCCC1)c1cc(-c2ccc(F)cc2)on1	esBAF inh 59.4 (no result: MITF act)
CC1CC(=O)c2cnc(Nc3ccccc3)nc2C1 (centres undefined)	none (no result: XiGFP reactiv)
Cc1c(C(=O)NCc2ccccn2)oc2ccc(Br)cc12	esBAF inh 54, MITF act 97
O=C(/C=C/c1ccccc1)Nc1cccc(C(=O)NCCCc2ccccc2)c1	esBAF inh 43
N#Cc1c(-c2ccccc2)ccnc1Oc1ccccc1	esBAF inh 48.9 (no result: Wnt bcat act, XiGFP reactiv)
CC(C)(C=O)C1=CC(=O)c2ccccc2C1=O	XiGFP reactiv 18 (no result: esBAF inh, Wnt bcat act)
CC(C)C[C@H]1COCc2cn(nn2)CC[C@H](Cc2cccc(Cl)c2)C(=O)N1	none (no result: esBAF inh, MITF act, Wnt bcat act, Vif inh)
